Emax, Ki and IC50 data for ten molecules are collected here from ChEMBL document CHEMBL1135024, “Studies toward the discovery of the next generation of antidepressants. Part 2: incorporating a 5-HT(1A) antagonist component into a class of serotonin reuptake inhibitors” (Bioorg Med Chem Lett, 2002).

For test [1], the target named is T1, 5-hydroxytryptamine receptor 1A (Homo sapiens) (UniProt P08908).
T1 sequence (whole entry): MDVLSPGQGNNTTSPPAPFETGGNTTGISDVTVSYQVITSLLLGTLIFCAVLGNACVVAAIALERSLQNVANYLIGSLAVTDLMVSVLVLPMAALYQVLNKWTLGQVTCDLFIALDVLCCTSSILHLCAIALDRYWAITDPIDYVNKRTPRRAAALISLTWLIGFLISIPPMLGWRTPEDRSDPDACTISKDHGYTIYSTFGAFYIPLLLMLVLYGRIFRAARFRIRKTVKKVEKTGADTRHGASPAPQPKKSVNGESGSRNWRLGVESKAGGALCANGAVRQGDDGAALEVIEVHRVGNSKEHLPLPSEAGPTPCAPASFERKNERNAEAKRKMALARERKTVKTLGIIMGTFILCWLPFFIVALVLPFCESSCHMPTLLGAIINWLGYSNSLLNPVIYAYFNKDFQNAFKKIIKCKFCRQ
The test is described as follows: In vitro agonist activity at the 5-hydroxytryptamine 1A receptor. In kind it is functional.

In test [2] the target is T2, 5-hydroxytryptamine receptor 1A (Homo sapiens, UniProt P08908).
T2 sequence (P08908 whole entry): T1 sequence (whole entry)
The test is described as follows: In vitro binding affinity towards Human 5-hydroxytryptamine 1A receptor by the displacement of [3H]8-OH-DPAT. It is filed as single protein. Put shortly:
(§1)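 Displacement binding: [³H]-prazosin for α1 and [³H]-8-OH-DPAT for human 5-HT1A. Ki values are the mean of 2–3 experiments at six concentrations, each in triplicate. 95% confidence limits were generally within 15% of the mean.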
(In a radioligand displacement assay an active substance lowers the binding of a labelled ligand.)

Test [3] addresses T3, Adrenergic receptor alpha-1 (Rattus norvegicus, UniProt P15823+P23944+P43140).
T3 sequence (P15823 whole entry): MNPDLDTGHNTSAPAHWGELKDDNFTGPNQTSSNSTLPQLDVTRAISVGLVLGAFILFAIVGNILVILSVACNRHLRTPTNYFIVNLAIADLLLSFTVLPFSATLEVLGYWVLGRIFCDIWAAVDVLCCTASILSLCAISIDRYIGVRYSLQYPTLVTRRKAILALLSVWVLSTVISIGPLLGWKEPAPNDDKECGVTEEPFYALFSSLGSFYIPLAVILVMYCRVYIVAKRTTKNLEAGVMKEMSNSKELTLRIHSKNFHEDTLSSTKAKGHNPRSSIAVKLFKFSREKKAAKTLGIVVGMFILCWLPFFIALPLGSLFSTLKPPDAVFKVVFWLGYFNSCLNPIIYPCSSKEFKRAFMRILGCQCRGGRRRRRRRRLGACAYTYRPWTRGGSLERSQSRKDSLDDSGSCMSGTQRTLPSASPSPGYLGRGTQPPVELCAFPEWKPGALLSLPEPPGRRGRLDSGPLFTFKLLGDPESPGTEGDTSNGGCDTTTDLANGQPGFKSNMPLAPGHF
T3 sequence (P23944 whole entry): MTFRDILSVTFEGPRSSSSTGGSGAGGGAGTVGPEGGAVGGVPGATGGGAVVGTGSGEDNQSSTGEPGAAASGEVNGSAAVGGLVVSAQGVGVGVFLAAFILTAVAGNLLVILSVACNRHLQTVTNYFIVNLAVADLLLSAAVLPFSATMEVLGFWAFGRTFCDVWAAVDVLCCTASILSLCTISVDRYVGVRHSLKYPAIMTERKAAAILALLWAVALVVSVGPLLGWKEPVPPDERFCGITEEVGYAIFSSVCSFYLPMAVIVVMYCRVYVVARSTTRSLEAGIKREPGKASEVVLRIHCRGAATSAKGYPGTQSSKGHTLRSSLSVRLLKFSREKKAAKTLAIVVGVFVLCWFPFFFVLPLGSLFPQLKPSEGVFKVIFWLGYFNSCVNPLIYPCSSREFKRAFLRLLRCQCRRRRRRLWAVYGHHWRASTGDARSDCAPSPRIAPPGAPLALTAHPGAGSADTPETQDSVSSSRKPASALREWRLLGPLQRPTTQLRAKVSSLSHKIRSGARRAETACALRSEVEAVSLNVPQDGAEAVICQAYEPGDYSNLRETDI
T3 sequence (P43140 whole entry): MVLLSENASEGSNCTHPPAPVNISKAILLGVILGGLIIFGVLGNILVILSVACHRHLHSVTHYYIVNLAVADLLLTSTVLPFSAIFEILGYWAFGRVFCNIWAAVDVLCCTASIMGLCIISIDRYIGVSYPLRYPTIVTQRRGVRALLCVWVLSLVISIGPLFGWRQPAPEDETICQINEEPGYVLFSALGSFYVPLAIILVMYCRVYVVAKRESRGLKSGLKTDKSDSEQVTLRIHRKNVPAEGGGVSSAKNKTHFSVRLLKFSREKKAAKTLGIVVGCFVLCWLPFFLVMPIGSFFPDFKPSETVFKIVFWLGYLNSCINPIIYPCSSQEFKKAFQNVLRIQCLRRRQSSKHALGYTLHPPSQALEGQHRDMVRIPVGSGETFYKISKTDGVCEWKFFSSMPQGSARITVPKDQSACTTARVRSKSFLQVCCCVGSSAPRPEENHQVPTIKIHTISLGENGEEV
The test is described as follows: In vitro binding affinity towards Alpha-1 adrenergic receptor was determined by the displacement of [3H]prazosin. It is filed as protein assay. Put shortly: as §1

Test [4] concerns the target T2, 5-hydroxytryptamine receptor 1A. The test is described as follows: Antagonism of 5-hydroxytryptamine 1A receptor was determined in vitro using a [35S]GTP-gamma-S,. It is filed as functional.
Test [5] concerns the target T1, 5-hydroxytryptamine receptor 1A (Homo sapiens). The test is described as follows: Agonist activity at the 5-hydroxytryptamine 1A receptor was determined in vitro using a [35S]GTP-gamma-S,. In kind it is functional. (In general: Binding of GTPγS marks nucleotide exchange on a G protein.)
Test [6] concerns the target T2, 5-hydroxytryptamine receptor 1A. Kind of test: Antagonism of 5-hydroxytryptamine 1A receptor determined in vitro. In kind it is functional.
In test [7] the target is Sodium-dependent serotonin transporter (Rattus norvegicus, UniProt P31652). Kind of test: Affinity for RB Serotonin transporter was determined in vitro by incubating compound. Put shortly: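 Radioligand binding to the 5-HT transporter with [³H]-paroxetine. Ki values are the mean of 2–3 experiments, each run in triplicate at six concentrations. 95% confidence limits were generally within 15% of the mean.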
Sequence of Sodium-dependent serotonin transporter (Rattus norvegicus, UniProt P31652) (P31652 whole entry): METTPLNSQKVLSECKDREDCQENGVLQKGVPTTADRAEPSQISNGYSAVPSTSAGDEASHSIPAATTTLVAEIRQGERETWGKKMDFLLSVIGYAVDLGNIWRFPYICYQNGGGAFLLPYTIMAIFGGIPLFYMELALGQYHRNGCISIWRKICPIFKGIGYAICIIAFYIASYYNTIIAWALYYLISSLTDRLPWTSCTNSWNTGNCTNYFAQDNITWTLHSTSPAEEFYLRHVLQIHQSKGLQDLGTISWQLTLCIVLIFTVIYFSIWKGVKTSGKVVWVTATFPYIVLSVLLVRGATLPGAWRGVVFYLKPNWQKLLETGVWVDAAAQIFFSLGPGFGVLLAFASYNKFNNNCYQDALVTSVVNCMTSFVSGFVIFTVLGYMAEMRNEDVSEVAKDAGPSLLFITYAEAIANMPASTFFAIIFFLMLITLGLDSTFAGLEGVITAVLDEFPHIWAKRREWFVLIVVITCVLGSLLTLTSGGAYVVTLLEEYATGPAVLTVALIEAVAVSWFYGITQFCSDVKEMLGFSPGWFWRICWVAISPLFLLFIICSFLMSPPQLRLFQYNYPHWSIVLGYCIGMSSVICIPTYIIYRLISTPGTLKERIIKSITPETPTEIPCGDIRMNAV

Test [8] deals with Sodium-dependent serotonin transporter (Homo sapiens, UniProt P31645). The test is described as follows: Affinity for HC Serotonin transporter determined in vitro by incubating compound and [3H]5-HT with human carcinoma (Jar cells), previously treated with staurosporine. It is filed as cell-based. The method, boiled down: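 Read-out is specific [³H]-5-HT uptake into Jar human carcinoma cells pretreated with staurosporine to enhance transporter expression, after incubation with the test compound.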
Sequence of Sodium-dependent serotonin transporter (Homo sapiens, UniProt P31645) (P31645 whole entry): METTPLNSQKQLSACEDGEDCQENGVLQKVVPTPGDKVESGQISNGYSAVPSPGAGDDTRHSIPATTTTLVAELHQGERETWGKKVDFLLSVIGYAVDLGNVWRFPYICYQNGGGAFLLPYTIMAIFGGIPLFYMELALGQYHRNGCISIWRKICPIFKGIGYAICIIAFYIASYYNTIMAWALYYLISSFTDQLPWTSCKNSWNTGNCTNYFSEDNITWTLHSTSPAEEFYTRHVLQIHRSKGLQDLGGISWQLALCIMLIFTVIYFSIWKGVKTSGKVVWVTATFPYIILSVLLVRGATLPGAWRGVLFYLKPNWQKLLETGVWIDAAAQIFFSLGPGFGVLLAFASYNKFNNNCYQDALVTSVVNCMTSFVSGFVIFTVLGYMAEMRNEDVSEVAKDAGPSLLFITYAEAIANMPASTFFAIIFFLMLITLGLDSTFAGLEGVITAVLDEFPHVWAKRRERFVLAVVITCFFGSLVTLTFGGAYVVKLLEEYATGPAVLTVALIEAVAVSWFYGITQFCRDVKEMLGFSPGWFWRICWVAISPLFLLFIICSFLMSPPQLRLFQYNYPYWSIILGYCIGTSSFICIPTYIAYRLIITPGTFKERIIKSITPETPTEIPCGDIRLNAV

For test [9], the target named is T1, 5-hydroxytryptamine receptor 1A (Homo sapiens). The test is described as follows: Agonist activity at the 5-hydroxytryptamine 1A receptor determined in vitro using a [35S]GTP-gamma-S,. It is filed as functional.
Test [10] addresses T2, 5-hydroxytryptamine receptor 1A. The test is described as follows: Antagonism at the 5-hydroxytryptamine 1A receptor was determined in vitro using a [35S]GTP-gamma-S,. It is filed as functional.
Test [11] has the same target. The test is described as follows: Antagonism at the 5-hydroxytryptamine 1A receptor in vitro. In kind it is functional.

A word on the Ki: it is the dissociation constant of the complex between target and ligand, obtained from inhibition or displacement. A high value points to weaker binding. As usually defined, the IC50 is the concentration at which inhibition is half-maximal. Read a low IC50 as higher potency. For `Fc1ccc2c(C3CCN(CCOc4cccc5c4OCCO5)CC3)c[nH]c2c1`, the Emax in test [1] was found to be 0; in test [5] it was 29.5. In addition, the Ki was 19.6 nM in [2], 2.8 nM in test [3], 4.7 nM in test [7] and 128 nM in test [8]. Also, the values for the IC50 in [4] and in [6] were 666 nM and 920 nM, respectively.

Turning to `C1=C(c2c[nH]c3ccccc23)CCN(CCOc2cccc3ncccc23)C1`, the Emax in test [1] was 0; in test [5], 14. Moreover, the Ki in test [2] came to 92.6 nM; in [3] it was 3.6 nM; in [7], 0.23 nM; in test [8] it was 93.6 nM. Moreover, the IC50 in test [4] was found to be 524 nM; in test [6], 686 nM.

Consider `C1=C(c2c[nH]c3ccccc23)CCN(CCOc2cccc3[nH]ccc23)C1`, for which the Emax in test [1] amounted to 0; in test [9] it was 7.5. Besides, the Ki in test [2] came out at 21.6 nM; in test [3], 0.19 nM; in [7], 0.03 nM; in test [8] it was 41.2 nM. Further, the values for the IC50 in test [6] and in test [10] were 33 nM and 115 nM, respectively.

Take `C1=C(c2c[nH]c3ncccc23)CCN(CCOc2cccc3[nH]ccc23)C1`: the figures for the Emax in test [1] and in [5] were 0 and 7, respectively. Also, the results for the Ki in test [3] and in test [8] were 0.9 nM and 175 nM, respectively. Moreover, the IC50 in test [4] came out at 38.9 nM; in [6], 12 nM.

As to `C1=C(c2c[nH]c3ncccc23)CCN(CCOc2cccc3ncccc23)C1`, the Emax in test [1] and in test [5] was 0 throughout. Further, the Ki in test [3] amounted to 78 nM; in test [8], 387 nM. For the same molecule, the IC50 in [6] worked out at 90 nM; in test [10], 181 nM.

For `C1=C(c2c[nH]c3ncccc23)CCN(CCOc2cccc3c2OCCO3)C1`, the figures for the Emax in [1] and in test [5] were 0 and 30, respectively. In addition, the Ki in test [3] came out at 33 nM; in test [8], 276 nM. The molecule also showed an IC50 in test [11] of 969 nM.

For the molecule `Fc1ccc2[nH]cc(C3=CCN(CCOc4cccc5c4OCCO5)CC3)c2c1`, the Emax was determined as 0 in test [1] and 11 in [5]. The results for the Ki in test [3], in test [7] and in test [8] were 30 nM, 1.17 nM and 46.9 nM, respectively. Moreover, the concentration for half-maximal inhibition (IC50) in [4] amounted to 684 nM; in [6], 1040 nM.

For `Fc1ccc2[nH]cc(CC3CCN(CCOc4cccc5c4OCCO5)CC3)c2c1`, the Ki in test [7] was determined as 0.01 nM.

With `C1=C(c2c[nH]c3ccccc23)CCN(CCOc2cccc3c2OCCO3)C1`, the Emax in test [1] is 0; in test [5] it was 21. Moreover, the Ki in [3] worked out at 4.7 nM; in [7], 0.17 nM; in test [8], 45 nM. In addition, the IC50 in [4] was determined as 222 nM; in test [6] it was 115 nM.

In the case of `Fc1ccc2c(C3=CCN(CCOc4cccc5c4OCCO5)CC3)c[nH]c2c1`, the Ki is 83.6 nM in [2], 4.1 nM in test [3], 0.15 nM in [7] and 19.8 nM in [8]. In addition, in [5], the Emax was 53.
